PMC3619423 (Experimental eye research, 2013)
“Also recorded” adds a separate entry of the source. No end group written: not given here.

Columns and labels:
[1] = bovine, 37 °C
[2] = tested on: bovine lens protease-rich fraction; assay: Hydrolysis of MCA-62-70 substrate by lens protease in the presence of inhibitors; assay type: biochemical; settings: for inhibition of MCA-62-70 hydrolysis: pre-incubated 30 min at 37 °C
[3] = bovine lens extract containing 5 mg protein; settings: 37 °C, up to 16 h
[4] = tested on: Arg-MCA hydrolyzing activity (aminopeptidase activity); assay: Arg-MCA hydrolysis; assay type: biochemical, bovine
[5] = tested on: bovine lens extracts (outer cortical, inner cortical, nuclear); assay: MCA-62-70 hydrolytic activity in regions of bovine lens; assay type: biochemical; settings: 1 mg protein extract, 37 °C
How it was run: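 Decapsulated bovine lenses stirred at 4 °C in 50 mM sodium phosphate, 150 mM NaCl, pH 7.2, dissolving outer cortex (about a third of wet weight), then inner cortex (about a third); remaining nucleus homogenised. Each fraction centrifuged 30,000 × g, 30 min; supernatant (1 mg protein) incubated with 25 μg MCA-62-70, 2 h, 37 °C; fluorescence read before and after (ex 326, em 398 nm).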

[6] = tested on: human lens extracts (cortical, nuclear); assay: MCA-62-70 hydrolytic activity in human lenses of different age; assay type: biochemical; settings: for total protease activity (MCA-62-70 hydrolyzed): water-soluble proteins
How it was run: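 Cortical and nuclear regions of frozen young, middle-aged and old human lenses separated by dissection; water-soluble extracts (1 mg protein) incubated with 25 μg MCA-62-70 substrate, 2 h, 37 °C. Fluorescence read before and after (ex 326, em 398 nm). Amount hydrolysed taken from a standard curve of trypsin-digested substrate; average ± SE of four independent experiments; one-way ANOVA with Tukey's test.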

[7] = protease-rich human; settings: 37 °C, up to 5 h
[8] = tested on: peptidase-rich fraction of bovine lens extract

SDRDKFVIFLDVKHF
not cleaved [1]: αA-66-80 was not hydrolyzed

O=C(O)CN(CCN(CC(=O)O)CC(=O)O)CC(=O)O [EDTA, ethylene diamine tetraacetic acid]
inhibition of MCA-62-70 hydrolysis ([2]; concentration not given): 50%

Succinyl-DVKHFSPEDK-Biotin
fragment found [3]: αA-76-78; also recorded: αA-76-80; also recorded: αA-76-82, major

Succinyl-ISEVRSDRDK-Biotin
fragment found [3]: αA-61-65; also recorded: αA-61-66

α-crystallin: bovine lens α-crystallin, molecular chaperone protein added to the peptidase incubations
increase of Arg-MCA hydrolysis by peptidase-rich bovine lens fraction ([4]; addition of 12.5 nmoles α-crystallin, data not shown): ~4 fold

MCA-SEVRSDRD[Lys(Dnp)]RR-NH2 [MCA-62-70]
enzymatic activity (MCA-62-70 hydrolysis) ([5]; bovine lens inner cortex): 0.10 ± 0.01 nmoles/hr/mg protein | enzymatic activity (MCA-62-70 hydrolysis) ([5]; bovine lens nuclear region): 0.04 ± 0.003 nmoles/hr/mg protein | enzymatic activity (MCA-62-70 hydrolysis) ([5]; bovine lens outer cortical region): 0.58 ± 0.04 nmoles/hr/mg protein | share of total lens enzymatic activity in the cortical region ([6]; human lens cortical region, all age groups): ~90% | total protease activity (MCA-62-70 hydrolyzed) ([6]; middle-aged (40 ± 2 years) human lenses): 7.26 ± 0.83 n moles/h | total protease activity (MCA-62-70 hydrolyzed) ([6]; older (60 ± 2 years) human lenses): 5.49 ± 0.29 nmol/h | total protease activity (MCA-62-70 hydrolyzed) ([6]; young (20 ± 2 years) human lenses): 8.84 ± 0.96 nmol/h

O=C(O)CN(CCOCCOCCN(CC(=O)O)CC(=O)O)CC(=O)O [EGTA, ethylene glycol tetraacetic acid]
inhibition of MCA-62-70 hydrolysis ([2]; concentration not given): 50%

O=c1oc(Cl)c(Cl)c2ccccc12 [3,4-DCI]
inhibition of MCA-62-70 hydrolysis ([2]; 500 μM): up to 85%

NC(=O)CI [Iodoacetamide]
Relative activity (%) [2]: 97%

CC(C)C[C@H](NC(=O)[C@@H](O)[C@H](N)Cc1ccccc1)C(=O)O [Bestatin, reference compound]
inhibition of Arg-MCA hydrolyzing activity (aminopeptidase activity) ([4]; protease preparation treated with bestatin): complete inhibition

MCA-SEVRSDRD[Lys(Dnp)]RR-NH2
fragment found [7]: MCA-62-68 (MCA-SEVRSDR); also recorded: MCA-62-65 (MCA-SEVR); also recorded: MCA-62-66 (MCA-SEVRS), major

RPPGFSPFR [bradykinin, Bradykinin]
hydrolysis after 2 h [8]: complete hydrolysis | slowing of hydrolysis rate versus peptide incubated alone [8]: 40%
